The values below come from ChEMBL document CHEMBL1142233, “Treatment of diabetes and atherosclerosis by inhibiting fatty-acid-binding protein aP2” (2007).

The test system of assay [1] is Mus musculus. As to the kind of experiment: Decrease in Mcp1 expression in ob/ob mouse adipose tissue at 40 mg/kg/day, po. The assay is classed as functional, organism-based.
Assay [2] addresses Apolipoprotein A-I (Homo sapiens) (UniProt P02647). As to the kind of experiment: Increase in APOA1-mediated cholesterol in human THP1 cells at 25 uM relative to control. The format is cell-based. Particulars: THP-1. The procedure, abridged:
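Macrophages loaded 24 h in RPMI with 5% LPDS, 1 μCi ml⁻¹ ³H-cholesterol and 50 μg ml⁻¹ acLDL, ± 25 μM inhibitor. Equilibrated 24 h in 0.2% fatty-acid-free BSA ± inhibitor, then 4 h ± APOA1 20 μg ml⁻¹. Efflux = medium ³H as % of total, per mg protein; mouse lines normalized to untreated aP2+/+.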

Assay [3] deals with Mus musculus. The assay is described as follows: Increase in insulin-stimulated AKT serine 473 phosphorylation in ob/ob mouse adipose tissue at 40 mg/kg/day, po relative to control. The format is functional, organism-based. The procedure, abridged: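 Male ob/ob mice were dosed by oral gavage at 40 mg kg⁻¹ d⁻¹ or with vehicle. After 6 h food withdrawal and tribromoethanol anaesthesia, insulin (2 IU kg⁻¹) or PBS went into the portal vein. Adipose tissue was taken 3 min later, lysed and immunoblotted for IRβ pTyr1162/1163, AKT pSer473 and total proteins. Signals were quantified by densitometry.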

Assay [4] can be described thus: Reduction of Mcp1 expression mouse aP2-/-R macrophage cells (re-expression of aP2) relative to control. The format is functional, cell-based. The essentials: (§1)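 Mouse aP2⁺/⁺ and aP2-reconstituted aP2⁻/⁻ macrophage lines were grown in RPMI with FBS or 5% LPDS, with inhibitor in DMSO or vehicle. Mcp-1, Il1β, Il6 and Tnf mRNA were measured by SYBR Green qRT-PCR (annealing at 58 °C, 50 cycles), normalized to 18s rRNA and then to untreated cells. Mean ± s.e.m.; at least triplicate.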

Assay [5] concerns Mus musculus. As to the kind of experiment: Effect on cholesterol level in 5-week old apoE-/- C57BL/6J mouse fed on western diet and administered with 15 mg/kg/day, po drug at 12 week in 12-18 week late intervention study. The assay is classed as functional. The procedure, abridged:
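Male Apoe−/− mice on western diet (21% fat, 0.21% cholesterol) from 4–5 weeks of age. Oral gavage for 6 weeks from age 5 or 12 weeks; vehicle 10% 1-methyl-2-pyrrolidone, 5% cremophor EL with ethanol in water. Blood taken after 6 h fast before and after treatment. Glucose by meter; insulin by ELISA; lipids and glycerol colorimetric.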

Assay [6] deals with Mus musculus. The assay is described as follows: Decrease in triglyceride level in ob/ob mouse at 40 mg/kg/day, po after 6 weeks relative to control. The format is functional.
Assay [7] deals with THP-1. As to the kind of experiment: Increase in ABCA1 mRNA level in human THP1 cells at 25 uM relative to control. The format is functional, cell-based.
Assay [8] deals with Mus musculus. The assay is described as follows: Increase in adiponectin level in ob/ob mouse plasma at 40 mg/kg/day, po after 6 weeks relative to control. The assay is classed as functional, organism-based. The procedure, abridged:
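Plasma from male ob/ob mice after 6 weeks of daily oral gavage (started at 8 weeks), 6 h fasted, n = 6 per group. Adiponectin measured by ELISA.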

For assay [9], the system named is Mus musculus. The assay is described as follows: Effect on glycerol level in ob/ob mouse at 40 mg/kg/day, po after 6 weeks relative to control. The format is functional. The procedure, abridged: (§2)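 Male ob/ob mice given oral gavage daily for 6 weeks from 8 weeks old, n = 6 per group. Blood taken after 6 h fast before and after treatment; fed glucose taken at week 2. Glucose by meter on 3 μl whole blood, insulin by ultrasensitive ELISA, cholesterol, FFA and glycerol by colorimetric microplate assays.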

For assay [10], the system named is Mus musculus. The assay is described as follows: Decrease in TNF expression in ob/ob mouse adipose tissue at 40 mg/kg/day, po. The assay is classed as functional, organism-based.
The nature of assay [11]: Decrease in MCP1 production in mouse aP2-/-R macrophage cells (re-expression of aP2) after 24 hrs. The assay is classed as functional, cell-based. The essentials: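 Immortalized mouse macrophage lines (aP2−/−R re-expressing aP2) kept 24 h in RPMI plus 5% LPDS with inhibitor 0–25 μM in DMSO. MCP-1 in supernatant measured by ELISA and expressed relative to inhibitor-free cells of each line. At least triplicate.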

In assay [12] the test system is Mus musculus. The assay is described as follows: Decrease in Cd68 expression in ob/ob mouse adipose tissue at 40 mg/kg/day, po. The format is functional, organism-based.
In assay [13] the test system is Mus musculus. As to the kind of experiment: Decrease in insulin level in ob/ob mouse plasma at 40 mg/kg/day, po after 6 weeks relative to control. The assay is classed as functional, organism-based. The essentials:
as §2

Assay [14] in a line: Reduction of IL1-beta expressed in mouse aP2-/-R macrophage cells (re-expression of aP2) relative to control. The format is functional, cell-based. The essentials:
as §1

Assay [15] relates to THP-1. As to the kind of experiment: Reduction of transformation of human THP1 cells to foam cells at 25 uM after 3 days relative to control. The assay is classed as functional, cell-based. The procedure, abridged:
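PMA-differentiated THP-1 macrophages (100 nM, 24 h) were loaded with 50 μg ml⁻¹ acLDL for 24 h in 5% LPDS, then treated 3 days with 25 μM inhibitor or DMSO in 10% FBS. Cells were fixed in 10% formalin for 90 min and stained with Oil Red O for 3 h to view foam cells.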

Assay [16] in a line: Reduction of Mcp1 expression mouse aP2+/+ macrophage cells relative to control. The assay is classed as functional, cell-based. The essentials:
as §1

Assay [17] deals with THP-1. The assay is described as follows: Reduction of IL6 expression in human THP1 cells expressing aP2 relative to control. The format is functional, cell-based.
In assay [18] the test system is THP-1. The assay is described as follows: Reduction of IL1-beta expression in human THP1 cells expressing aP2 relative to control. The format is functional, cell-based.
Assay [19] relates to Mus musculus. The assay is described as follows: Increase in insulin-stimulated IRbeta tyrosine 1162/1163 phosphorylation in ob/ob mouse liver at 40 mg/kg/day, po relative to control. The format is functional, organism-based. The essentials: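 Male ob/ob mice got 40 mg kg⁻¹ d⁻¹ by oral gavage or vehicle. After a 6 h fast under tribromoethanol anaesthesia, portal-vein insulin (2 IU kg⁻¹) or PBS was given. Liver was removed 3 min later, lysed and western-blotted for IRβ pTyr1162/1163 and AKT pSer473 against total IRβ and AKT, then quantified.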

Assay [20] deals with Mus musculus. The assay is described as follows: Decrease in IL1-beta expression in ob/ob mouse adipose tissue at 40 mg/kg/day, po. The assay is classed as functional, organism-based.
The species entered for assay [21] is Mus musculus. As to the kind of experiment: Decrease in fatty acid uptake in wild type mouse aP2+/+ mal1+/+ preadipocytes after 24 hrs. The assay is classed as functional. The procedure, abridged:
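Immortalized mouse pre-adipocytes differentiated with dexamethasone, IBMX, rosiglitazone and insulin, then insulin alone. Cells incubated 24 h in DMEM with 2% FBS plus inhibitor, then moved to DMEM with 2% BSA and given ³H-stearate at 37 °C for 30 min. Lysate counted by scintillation; values normalized to protein and expressed as % of untreated.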

In assay [22] the test system is Mus musculus. As to the kind of experiment: Increase in whole body glucose disposal and glucose infusion rate in ob/ob mouse at 40 mg/kg/day, po after 4 weeks by hyperinsulinemic-euglycaemic clamp studies. The assay is classed as functional, organism-based. The procedure, abridged: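 Clamps were run in ob/ob mice after 4 weeks of oral gavage at 40 mg kg⁻¹ d⁻¹ (vehicle n = 7, treated n = 9), with jugular catheters placed 4 days earlier. Insulin was infused at 12.5 mU kg⁻¹ min⁻¹, 25% glucose at variable rates held basal glycaemia, and ³H-glucose ran at 0.1 μCi min⁻¹. Clamp hepatic glucose production = whole-body uptake minus glucose infusion rate.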

The subject of assay [23] is Mus musculus. The assay is described as follows: Decrease in Scd1 expression in liver of ob/ob mouse at 40 mg/kg/day, po. The format is functional, organism-based. The essentials:
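Liver from male ob/ob mice gavaged daily for 6 weeks from 8 weeks of age, n = 6 per group. mRNA measured by SYBR Green real-time PCR: 95 °C 4 min, then 50 cycles of 95 °C 15 s, 58 °C 30 s, 72 °C 30 s. Normalized to 18s rRNA.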

Each structure is given as a SMILES string. Calls of active or inactive are those of the source. The calls are words filed in the database; no cut-off is given here.

Apolipoprotein A-I (Homo sapiens), sequence (P02647 whole entry): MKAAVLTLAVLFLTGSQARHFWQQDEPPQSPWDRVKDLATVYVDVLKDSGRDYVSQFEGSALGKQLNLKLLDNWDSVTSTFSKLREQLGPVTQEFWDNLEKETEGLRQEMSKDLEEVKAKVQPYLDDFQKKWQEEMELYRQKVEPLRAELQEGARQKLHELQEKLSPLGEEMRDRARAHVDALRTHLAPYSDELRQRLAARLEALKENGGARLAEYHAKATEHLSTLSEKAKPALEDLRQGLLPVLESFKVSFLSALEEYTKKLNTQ

`CCc1c(-c2ccccc2)c(-c2ccccc2)nn1-c1ccccc1-c1cccc(OCC(=O)O)c1`: the result in [1], in [2], in [3], in assay [4], in assay [7] and in assay [8] was Active. Further, the result in [10], in assay [11], in assay [12], in assay [13], in [14] and in [15] was Active. In addition, the outcome in assay [16], in assay [17], in assay [18], in assay [19], in assay [20] and in assay [22] was Active. In addition, in assay [23], the outcome was Active. Further, the Activity in assay [5] was 2277.2 mg/dL; in [6], 58 mg/dL; in [9], 0.56 mM; in assay [21], “Dose-dependent effect”.
